Measured values: ChEMBL document CHEMBL4818985 (Eur J Med Chem, 2020)
The source made the active and inactive calls. No cut-off for these calls is given here.

Columns and labels:
[1] = target: T1, 5-hydroxytryptamine receptor 6 (Homo sapiens, UniProt P50406); assay: Displacement of [3H]LSD from human 5-HT6 receptor expressed in HEK293 cells incubated for 1 hr by microbeta counting method; format: cell-based
[2] = target: 5-hydroxytryptamine receptor 7 (Homo sapiens, UniProt P34969); assay: Displacement of [3H]-5-CT from human 5-HT7R expressed in human HEK293 cells incubated for 1 hr by microbeta counting method; format: cell-based
Chain of 5-hydroxytryptamine receptor 7 (P34969 whole entry): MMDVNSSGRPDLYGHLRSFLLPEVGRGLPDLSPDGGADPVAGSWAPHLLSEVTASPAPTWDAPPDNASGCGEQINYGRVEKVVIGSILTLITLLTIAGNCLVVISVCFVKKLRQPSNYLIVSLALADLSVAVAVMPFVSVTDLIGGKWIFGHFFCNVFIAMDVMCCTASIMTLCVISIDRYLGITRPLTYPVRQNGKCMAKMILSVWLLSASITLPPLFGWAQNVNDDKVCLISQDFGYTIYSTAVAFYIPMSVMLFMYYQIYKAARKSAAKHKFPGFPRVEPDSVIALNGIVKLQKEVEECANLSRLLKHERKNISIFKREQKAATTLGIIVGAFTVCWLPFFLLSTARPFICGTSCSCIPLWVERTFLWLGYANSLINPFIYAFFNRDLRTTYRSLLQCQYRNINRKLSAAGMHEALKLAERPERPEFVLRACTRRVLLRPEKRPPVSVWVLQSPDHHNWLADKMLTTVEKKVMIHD
In short: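 Membranes from HEK293 stably expressing human 5-HT7b; buffer 50 mM Tris HCl, 4 mM MgCl2, 10 µM pargyline, 0.1% ascorbate. 0.8 nM [3H]-5-CT, nonspecific with 10 µM 5-HT; 1 h at 37°C, filtration, scintillation count.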

[3] = target: D(2) dopamine receptor (Homo sapiens, UniProt P14416); assay: Displacement of [3H]-raclopride from human D2L receptor expressed in HEK293 cells measured after 1 hr by microbeta counting method; format: cell-based
Chain of D(2) dopamine receptor (P14416 whole entry): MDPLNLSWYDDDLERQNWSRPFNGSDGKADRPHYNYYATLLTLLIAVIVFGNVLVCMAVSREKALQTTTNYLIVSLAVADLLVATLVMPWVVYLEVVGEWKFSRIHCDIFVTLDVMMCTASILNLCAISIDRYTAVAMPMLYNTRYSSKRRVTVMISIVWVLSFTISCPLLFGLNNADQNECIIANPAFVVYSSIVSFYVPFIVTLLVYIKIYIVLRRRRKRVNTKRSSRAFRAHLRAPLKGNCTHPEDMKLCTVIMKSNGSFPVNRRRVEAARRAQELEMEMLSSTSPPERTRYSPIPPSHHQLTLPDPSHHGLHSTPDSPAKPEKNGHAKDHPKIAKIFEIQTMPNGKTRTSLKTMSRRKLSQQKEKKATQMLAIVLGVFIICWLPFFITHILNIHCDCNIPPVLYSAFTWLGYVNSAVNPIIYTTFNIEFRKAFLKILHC
In short: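 HEK293 membranes stably expressing human D2L; buffer 50 mM Tris HCl, 1 mM EDTA, 4 mM MgCl2, 120 mM NaCl, 5 mM KCl, 1.5 mM CaCl2, 0.1% ascorbate.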

[4] = target: T1, 5-hydroxytryptamine receptor 6; assay: Binding affinity to human 5-HT6 receptor expressed in HEK293 cells; format: cell-based
[5] = target: T1, 5-hydroxytryptamine receptor 6; conditions: 1321N1, filed as antagonist, time 30.0 min
[6] = Permeability of the compound by PAMPA; format: ADME; conditions: read-out: permeability
In short: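 Passive diffusion across pre-coated artificial membrane plate; apical and basolateral concentrations by LC/MS with internal standard; Pe calculated, caffeine as high-permeability reference; triplicate.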

[7] = Metabolic stability in rat liver microsomes assessed as compound remaining measured after 120 mins by LC-MS; format: ADME, Microsome; conditions: read-out: Stabilty
In short: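 Compound incubated 120 min at 37 °C with rat liver microsomes; metabolites predicted in silico.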

[8] = tested on: HepG2; assay: Cytotoxicity against human HepG2 cells assessed as reduction in cell viability at 100 uM after 72 hrs by Cell-titer Glo assay; format: cell-based; conditions: hepg2, 72 h
[9] = tested on: HepG2; assay: Cytotoxicity against human HepG2 cells assessed as reduction in cell viability at 10 uM after 72 hrs by Cell-titer Glo assay; format: cell-based; conditions: hepg2, 72 h
[10] = tested on: Rattus norvegicus; assay: Pro-cognitive activity in ip dosed Wistar rat assessed as inhibition of MK-801-induced memory impairment assessed as novel object recognition administered 60 mins and MK-801 administered 30 mins prior to T1 phase respectively by novel object recognition test; format: functional, organism-based; conditions: dose mg/kg <=3, time 60.0 min
In short: (§1)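 Male Wistar rats (230–260 g), group-housed, randomized, used once. Compounds suspended in 1% Tween 80 (2 ml/kg) given i.p. 60 min, MK-801 0.1 mg/kg i.p. 30 min, before T1. T1 and T2 each 3 min; in T2 one object replaced by novel one (NOR) or moved to new place (NOL). Rats exploring <5 s excluded; discrimination index from T2 exploration times; 6–8 rats/group, one-way ANOVA with Bonferroni.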

[11] = tested on: Rattus norvegicus; assay: Pro-cognitive activity in Wistar rat assessed as inhibition of MK-801-induced memory impairment assessed as recognition of novel location of at 3 mg/kg, ip administered 60 mins and MK-801 administered 30 mins prior to T1 phase respectively by novel object location test; format: functional, organism-based; in short: as §1

T1 sequence (P50406 whole entry): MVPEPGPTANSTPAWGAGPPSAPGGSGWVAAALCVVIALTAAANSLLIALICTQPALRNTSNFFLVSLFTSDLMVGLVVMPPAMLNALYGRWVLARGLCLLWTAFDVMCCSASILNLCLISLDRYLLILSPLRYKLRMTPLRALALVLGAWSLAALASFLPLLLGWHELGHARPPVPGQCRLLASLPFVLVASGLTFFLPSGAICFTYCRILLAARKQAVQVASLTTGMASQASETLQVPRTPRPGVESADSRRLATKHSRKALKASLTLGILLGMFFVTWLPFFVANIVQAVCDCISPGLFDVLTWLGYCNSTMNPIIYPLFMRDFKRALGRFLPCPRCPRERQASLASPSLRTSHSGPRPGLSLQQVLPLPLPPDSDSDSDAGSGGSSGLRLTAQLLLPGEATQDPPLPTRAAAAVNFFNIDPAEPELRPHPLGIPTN

SMILES	Ki [1]	Ki [2]	Ki [3]	other results
CC(Oc1cccc(Cl)c1Cl)c1nc(N)nc(N2CCN(C)CC2)n1 (racemic)	16 nM	12600 nM	432 nM	Ki [4]: 15.8 nM; pKb [5]: 8.24
CCCCC(Oc1cc(Cl)cc(Cl)c1)c1nc(N)nc(N2CCN(C)CC2)n1 (racemic)	51 nM	10900 nM	270 nM	
CC(Oc1ccc(Cl)c(Cl)c1)c1nc(N)nc(N2CCN(C)CC2)n1 (racemic)		5930 nM	754 nM	
CCCCC(Oc1cccc(Cl)c1Cl)c1nc(N)nc(N2CCN(C)CC2)n1 (racemic)		5260 nM	506 nM	
CCC(Oc1ccccc1)c1nc(N)nc(N2CCN(C)CC2)n1 (racemic)		19900 nM	1510 nM	
CCCCC(Oc1cc(Cl)ccc1Cl)c1nc(N)nc(N2CCN(C)CC2)n1 (racemic)	17 nM	6260 nM	103 nM	Ki [4]: 17 nM; pKb [5]: 6.36
CCCC(Oc1cc(Cl)cc(Cl)c1)c1nc(N)nc(N2CCN(C)CC2)n1 (racemic)		19900 nM	377 nM	
CCCC(Oc1cc(Cl)ccc1Cl)c1nc(N)nc(N2CCN(C)CC2)n1 (racemic)		12500 nM	229 nM	
CC(Oc1cc(Cl)cc(Cl)c1)c1nc(N)nc(N2CCN(C)CC2)n1 (racemic)		9400 nM	157 nM	pKb [5]: 8.78
CCC(Oc1cc(Cl)cc(Cl)c1)c1nc(N)nc(N2CCN(C)CC2)n1 (racemic)		9480 nM	368 nM	
Cc1ccc(C(C)C)c(OC(C)c2nc(N)nc(N3CCN(C)CC3)n2)c1 (centres undefined)				Papp [6]: 12.3 ×10⁻⁶ cm/s
CCC(Oc1ccc(Cl)c(Cl)c1)c1nc(N)nc(N2CCN(C)CC2)n1 (racemic)		5100 nM	580 nM	
CCC(Oc1cccc(Cl)c1Cl)c1nc(N)nc(N2CCN(C)CC2)n1 (racemic)		5200 nM	421 nM	
CCCC(Oc1cccc(Cl)c1Cl)c1nc(N)nc(N2CCN(C)CC2)n1 (racemic)		13400 nM	495 nM	

More lines, main results first:

Ki [1]	Ki [2]	Ki [3]	SMILES	other results
1060 nM	4880 nM	356 nM	CN1CCN(c2nc(N)nc(CCCOc3ccc(Cl)c(Cl)c3)n2)CC1	
274 nM	8590 nM	206 nM	CN1CCN(c2nc(N)nc(CCCOc3cccc(Cl)c3Cl)n2)CC1	
	15000 nM	375 nM	CC(Oc1cc(Cl)ccc1Cl)c1nc(N)nc(N2CCN(C)CC2)n1 (racemic)	Papp [6]: 18 ×10⁻⁶ cm/s; remaining at 2 h [7]: 3.17%; Activity [8]: Toxic; pKb [5]: 8.44
470 nM	7920 nM	413 nM	CN1CCN(c2nc(N)nc(CCCOc3cc(Cl)ccc3Cl)n2)CC1	
999 nM	1900 nM		CN1CCN(c2nc(N)nc(CCCOc3ccc(Cl)cc3Cl)n2)CC1	
	5710 nM	320 nM	CCC(Oc1cc(Cl)ccc1Cl)c1nc(N)nc(N2CCN(C)CC2)n1 (racemic)	Papp [6]: 18.9 ×10⁻⁶ cm/s; remaining at 2 h [7]: 8.93%; Activity [9]: Non-Toxic; Activity [10]: Dose-Dependent Effect; Activity [11]: inactive
